Measured values: ChEMBL document CHEMBL1641459, “Virtual screening and synthesis of quinazolines as novel JAK2 inhibitors” (Bioorg Med Chem, 2011)
Active and inactive are the calls of the source. The rule behind the calls is not given here.

What follows are compounds tested on HT-29 (assay: Cytotoxicity against human HT-29 cells after 48 hrs by MTT assay). Settings: HT-29, 48 h.
Type: functional, cell-based

Row | Structure (SMILES) | IC50 [µM]
1 | COc1cc2ncnc(Nc3ccc(O)cc3)c2cc1OC | 93
2 | N#C/C(=C\c1ccc(O)c(O)c1)C(=O)NCc1ccccc1 | 78.5
3 | COc1cc2ncnc(NCCN3CCOCC3)c2cc1OC | > 100
4 | COc1ccc(CCNc2ncnc3cc(OC)c(OC)cc23)cc1OC | > 100
5 | COc1cc2ncnc(Nc3ccc(Br)cc3)c2cc1OC | > 100
6 | COc1cc2ncnc(NN3CCOCC3)c2cc1OC | > 100
7 | COc1cc2ncnc(Nc3nc4c(Cl)cccc4s3)c2cc1OC | > 100
8 | COc1cc2ncnc(Nc3ccccc3C)c2cc1OC | > 100
9 | COc1cc2ncnc(Nc3cccc(O)c3)c2cc1OC | 59.7
10 | COCCNc1ncnc2cc(OC)c(OC)cc12 | > 100
11 | COc1cc2ncnc(Nc3ccc(C)cc3)c2cc1OC | 57.9
12 | COc1cccc(Nc2ncnc3cc(OC)c(OC)cc23)c1 | > 100
13 | COc1cc2ncnc(Nc3cccc4ccccc34)c2cc1OC | 7.65

Each compound was assayed against Tyrosine-protein kinase JAK2 (Homo sapiens) (UniProt O60674) (assay: Inhibition of IL-6-induced JAK2 phosphorylation in human HT-29 cells at 10 to 20 uM by Western blotting). Settings: not given.
Sequence of Tyrosine-protein kinase JAK2 (Homo sapiens) (O60674 whole entry): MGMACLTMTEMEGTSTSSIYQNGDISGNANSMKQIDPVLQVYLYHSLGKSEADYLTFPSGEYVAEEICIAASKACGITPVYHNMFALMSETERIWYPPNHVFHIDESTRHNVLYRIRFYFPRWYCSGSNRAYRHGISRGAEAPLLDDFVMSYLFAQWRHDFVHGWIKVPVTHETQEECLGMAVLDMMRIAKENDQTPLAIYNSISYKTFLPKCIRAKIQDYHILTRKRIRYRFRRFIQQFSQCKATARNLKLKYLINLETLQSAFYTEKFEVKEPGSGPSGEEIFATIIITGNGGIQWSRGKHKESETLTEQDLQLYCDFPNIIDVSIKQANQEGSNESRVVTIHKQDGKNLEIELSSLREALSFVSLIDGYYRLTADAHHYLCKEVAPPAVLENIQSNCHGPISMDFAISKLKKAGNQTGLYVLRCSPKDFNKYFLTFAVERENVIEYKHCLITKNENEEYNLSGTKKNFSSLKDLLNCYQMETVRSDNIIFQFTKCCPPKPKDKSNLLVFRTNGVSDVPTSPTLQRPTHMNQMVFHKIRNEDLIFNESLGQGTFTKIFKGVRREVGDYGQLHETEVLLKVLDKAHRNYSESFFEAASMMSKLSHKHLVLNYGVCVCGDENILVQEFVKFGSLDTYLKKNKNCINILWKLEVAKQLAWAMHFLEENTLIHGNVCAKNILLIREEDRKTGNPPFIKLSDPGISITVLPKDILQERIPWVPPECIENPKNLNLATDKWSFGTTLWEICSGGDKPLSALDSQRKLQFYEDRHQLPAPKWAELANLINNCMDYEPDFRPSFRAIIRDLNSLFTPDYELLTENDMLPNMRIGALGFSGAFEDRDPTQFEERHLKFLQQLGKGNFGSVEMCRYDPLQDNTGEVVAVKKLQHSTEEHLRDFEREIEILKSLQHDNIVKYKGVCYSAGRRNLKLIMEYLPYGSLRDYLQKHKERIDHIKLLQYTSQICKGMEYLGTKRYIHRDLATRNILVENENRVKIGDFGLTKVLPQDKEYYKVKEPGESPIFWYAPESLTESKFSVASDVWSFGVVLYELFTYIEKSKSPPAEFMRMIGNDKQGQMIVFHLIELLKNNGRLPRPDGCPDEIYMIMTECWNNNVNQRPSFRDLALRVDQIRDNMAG
Type: cell-based
In short: (§1)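 HT-29 cells treated with IL-6 for 0.5 h, then compound (10, 20 µM or 50, 100 µM); lysed in ice-cold Hepes/Triton X-100 buffer with protease/phosphatase inhibitors, 30–40 µg protein immunoblotted for JAK2 and p-JAK2, ECL detection, GAPDH control; densitometry as % of control, three independent experiments.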

Row | inhibition | Structure (SMILES)
14 | inactive | N#C/C(=C\c1ccc(O)c(O)c1)C(=O)NCc1ccccc1

The compounds below were run against Tyrosine-protein kinase JAK2 (Homo sapiens) (UniProt O60674) (assay: Inhibition of IL-6-induced JAK2 phosphorylation in human HT-29 cells at 50 to 100 uM by Western blotting). Settings: not given.
Type: cell-based
In short: as §1

Row | inhibition | Structure (SMILES)
15 | Active | N#C/C(=C\c1ccc(O)c(O)c1)C(=O)NCc1ccccc1

What follows are compounds tested on HT-29 (assay: Induction of cell cycle arrest in human HT-29 cells assessed as increase accumulation at G2/M phase at 10 to 30 uM after 48 hrs by flow cytometry). Settings: not given.
Type: functional, cell-based
In short: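 HT-29 cells at 70–80% confluence treated at 10, 20 and 30 µM for 48 h, ethanol-fixed (70%, 1 h on ice), propidium iodide stained with RNase A, DNA content analysed by flow cytometry; three independent experiments, Student's t-test versus untreated control.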

Row | Structure (SMILES) | Activity
16 | N#C/C(=C\c1ccc(O)c(O)c1)C(=O)NCc1ccccc1 | Active

Each compound was assayed against Tyrosine-protein kinase JAK2 (Mus musculus) (UniProt Q62120) (assay: Inhibition of IL-6-induced JAK2 phosphorylation in mouse embryonic stem cells at 20 uM by Western blotting). Settings: not given.
Sequence of Tyrosine-protein kinase JAK2 (Mus musculus) (Q62120 whole entry): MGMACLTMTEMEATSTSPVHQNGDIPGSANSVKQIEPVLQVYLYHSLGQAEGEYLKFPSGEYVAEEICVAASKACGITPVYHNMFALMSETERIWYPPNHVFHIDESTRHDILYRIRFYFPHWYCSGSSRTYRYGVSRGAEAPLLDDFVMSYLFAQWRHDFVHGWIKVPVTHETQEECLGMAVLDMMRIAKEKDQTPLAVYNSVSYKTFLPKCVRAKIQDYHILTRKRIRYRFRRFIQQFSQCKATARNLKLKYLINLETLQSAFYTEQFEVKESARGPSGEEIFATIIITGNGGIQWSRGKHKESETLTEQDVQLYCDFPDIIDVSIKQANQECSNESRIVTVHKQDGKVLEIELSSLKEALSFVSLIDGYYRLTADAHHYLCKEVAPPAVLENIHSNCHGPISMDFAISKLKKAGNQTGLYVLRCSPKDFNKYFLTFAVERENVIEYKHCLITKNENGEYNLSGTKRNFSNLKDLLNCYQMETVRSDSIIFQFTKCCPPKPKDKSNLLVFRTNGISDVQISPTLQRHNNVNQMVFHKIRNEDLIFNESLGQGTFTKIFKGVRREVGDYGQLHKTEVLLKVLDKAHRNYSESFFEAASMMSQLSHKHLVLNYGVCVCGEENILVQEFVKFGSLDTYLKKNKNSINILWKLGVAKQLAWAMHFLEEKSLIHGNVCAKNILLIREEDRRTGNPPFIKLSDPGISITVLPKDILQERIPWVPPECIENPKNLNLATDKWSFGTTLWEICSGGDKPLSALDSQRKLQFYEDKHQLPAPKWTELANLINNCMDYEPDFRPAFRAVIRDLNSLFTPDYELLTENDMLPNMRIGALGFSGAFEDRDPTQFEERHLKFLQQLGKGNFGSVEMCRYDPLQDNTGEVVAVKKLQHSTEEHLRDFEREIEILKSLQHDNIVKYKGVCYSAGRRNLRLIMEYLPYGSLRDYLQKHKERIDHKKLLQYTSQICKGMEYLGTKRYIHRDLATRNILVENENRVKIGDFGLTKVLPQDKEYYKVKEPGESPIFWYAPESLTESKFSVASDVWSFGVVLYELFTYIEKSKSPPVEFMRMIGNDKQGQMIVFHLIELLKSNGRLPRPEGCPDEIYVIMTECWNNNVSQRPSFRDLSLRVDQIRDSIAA
Type: cell-based
In short: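 Mouse embryonic stem cells pretreated with IL-6, then exposed to compound; p-JAK2 level assessed by Western blotting.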

Row | inhibition | Structure (SMILES)
17 | Active | COc1cc2ncnc(NN3CCOCC3)c2cc1OC

Each compound was assayed against Tyrosine-protein kinase JAK2 (Homo sapiens) (UniProt O60674) (assay: Inhibition of IL-6-induced JAK2 phosphorylation in human HT-29 cells by Western blotting). Settings: not given.
Type: cell-based
In short: as §1

Row | inhibition | Structure (SMILES)
18 | Dose-dependent effect | COc1cc2ncnc(Nc3cccc4ccccc34)c2cc1OC

What follows are compounds tested on HT-29 (assay: Cytotoxicity against human HT-29 cells upto 25 uM after 48 hrs by MTT assay). Settings: not given.
Type: functional, cell-based
In short: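 MTT assay: cells seeded at 1 × 10⁵ cells/mL in RPMI-1640 with 10% FBS, compounds added after 24 h at various concentrations and exposed 48 h; MTT (5 mg/mL stock in PBS) added for 4 h, formazan dissolved in DMSO, absorbance read at 540 nm. Cells cultured in RPMI-1640, 10% FBS, 37 °C, 5% CO₂.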

Row | Structure (SMILES) | Activity
19 | N#C/C(=C\c1ccc(O)c(O)c1)C(=O)NCc1ccccc1 | inactive

Each compound was assayed on HT-29 (assay: Induction of cell cycle arrest in human HT-29 cells assessed as increase accumulation at G2/M phase at 5 to 20 uM after 24 hrs by flow cytometry). Settings: not given.
Type: functional, cell-based
In short: (§2)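 HT-29 cells grown to 70–80% confluence, treated at 5, 10 and 20 µM for 24 h, fixed in 70% ethanol 1 h on ice, stained with propidium iodide (50 µg/mL) plus RNase A for 30 min in the dark at room temperature, DNA content by flow cytometry; means of three independent experiments, Student's t-test.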

Row | Structure (SMILES) | Activity
20 | COc1cc2ncnc(Nc3cccc4ccccc34)c2cc1OC | Active

The compounds below were run on HeLa (assay: Cytotoxicity against human HeLa cells after 48 hrs by MTT assay). Settings: not given.
Type: functional, cell-based

Row | Structure (SMILES) | IC50 [µM]
21 | COc1cc2ncnc(Nc3ccc(O)cc3)c2cc1OC | 51.5
22 | N#C/C(=C\c1ccc(O)c(O)c1)C(=O)NCc1ccccc1 | > 100
23 | COc1cc2ncnc(NCCN3CCOCC3)c2cc1OC | > 100
24 | COc1ccc(CCNc2ncnc3cc(OC)c(OC)cc23)cc1OC | > 100
25 | COc1cc2ncnc(NN3CCOCC3)c2cc1OC | > 100
26 | COc1cc2ncnc(Nc3nc4c(Cl)cccc4s3)c2cc1OC | > 100
27 | COc1cc2ncnc(Nc3ccccc3C)c2cc1OC | > 100
28 | COc1cc2ncnc(Nc3cccc(O)c3)c2cc1OC | 43.9
29 | COCCNc1ncnc2cc(OC)c(OC)cc12 | > 100
30 | COc1cc2ncnc(Nc3ccc(C)cc3)c2cc1OC | 99.5
31 | COc1cccc(Nc2ncnc3cc(OC)c(OC)cc23)c1 | > 100
32 | COc1cc2ncnc(Nc3cccc4ccccc34)c2cc1OC | 8.02

Each compound was assayed on SK-OV-3 (assay: Cytotoxicity against human SKOV3 cells after 48 hrs by MTT assay). Settings: SK-OV-3, 48 h.
Type: functional, cell-based

Row | Structure (SMILES) | IC50 [µM]
33 | COc1cc2ncnc(Nc3ccc(O)cc3)c2cc1OC | 74.6
34 | COc1cc2ncnc(NCCN3CCOCC3)c2cc1OC | > 100
35 | COc1ccc(Nc2ncnc3cc(OC)c(OC)cc23)cc1 | > 100
36 | COc1ccc(CCNc2ncnc3cc(OC)c(OC)cc23)cc1OC | > 100
37 | COc1cc2ncnc(Nc3ccc(Br)cc3)c2cc1OC | > 100
38 | COc1cc2ncnc(NN3CCOCC3)c2cc1OC | > 100
39 | COc1cc2ncnc(Nc3nc4c(Cl)cccc4s3)c2cc1OC | > 100
40 | COc1cc2ncnc(Nc3ccccc3C)c2cc1OC | > 100
41 | COc1cc2ncnc(Nc3cccc(O)c3)c2cc1OC | 37.5
42 | COCCNc1ncnc2cc(OC)c(OC)cc12 | > 100
43 | COc1cc2ncnc(Nc3ccc(C)cc3)c2cc1OC | 91.9
44 | COc1cccc(Nc2ncnc3cc(OC)c(OC)cc23)c1 | > 100
45 | COc1cc2ncnc(Nc3cccc4ccccc34)c2cc1OC | 16.7

These compounds were tested against Tyrosine-protein kinase JAK2 (Homo sapiens) (UniProt O60674) (assay: Inhibition of recombinant JAK2 at 20 uM). Settings: not given.

Row | inhibition [%] | Structure (SMILES)
46 | 33.1 | COc1cc2ncnc(Nc3ccc(O)cc3)c2cc1OC
47 | 55.1 | N#C/C(=C\c1ccc(O)c(O)c1)C(=O)NCc1ccccc1
48 | 29.5 | COc1cc2ncnc(NCCN3CCOCC3)c2cc1OC
49 | 25.3 | COc1ccc(CCNc2ncnc3cc(OC)c(OC)cc23)cc1OC
50 | 29.3 | COc1cc2ncnc(Nc3ccc(Br)cc3)c2cc1OC
51 | 44.4 | COc1cc2ncnc(NN3CCOCC3)c2cc1OC
52 | 14.4 | COc1cc2ncnc(Nc3nc4c(Cl)cccc4s3)c2cc1OC
53 | 10.6 | COc1cc2ncnc(Nc3ccccc3C)c2cc1OC
54 | 23.8 | COc1cc2ncnc(Nc3cccc(O)c3)c2cc1OC
55 | 38 | COCCNc1ncnc2cc(OC)c(OC)cc12
56 | 18.4 | COc1cc2ncnc(Nc3ccc(C)cc3)c2cc1OC
57 | 29.4 | COc1cccc(Nc2ncnc3cc(OC)c(OC)cc23)c1
58 | 43 | COc1cc2ncnc(Nc3cccc4ccccc34)c2cc1OC

The compounds below were run against Tyrosine-protein kinase JAK2 (Homo sapiens) (UniProt O60674) (assay: Inhibition of human JAK2-mediated IL6-induced Stat3-STAT3-dependent luciferase activity in human HT-29 cells at 5 to 20 uM by Western blotting). Settings: in the assay text read “by luciferase reporter gene assay” for “by Western blotting”.
Type: cell-based
In short: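 HT-29 cells co-transfected with pSTAT3-Luc and phRL-TK; after 24 h serum-starved overnight, treated 1 h with compound at varying concentrations and stimulated with IL-6 (20 ng/mL); dual luciferase readout normalised to Renilla; three independent experiments, Student's t-test.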

Row | inhibition | Structure (SMILES)
59 | Active | COc1cc2ncnc(Nc3cccc4ccccc34)c2cc1OC

Each compound was assayed on HT-29 (assay: Induction of cell cycle arrest in human HT-29 cells assessed as decrease in accumulation at G1 phase at 5 to 20 uM after 24 hrs by flow cytometry). Settings: not given.
Type: functional, cell-based
In short: as §2

Row | Structure (SMILES) | Activity
60 | COc1cc2ncnc(Nc3cccc4ccccc34)c2cc1OC | Active
